Our source for the Ki values is PubChem BioAssay AID504906 (The Scripps Research Institute Molecular Screening Center, 2011).

The target of this experiment is Nuclear receptor ROR-alpha (Homo sapiens) (UniProt P35398). The experiment is described as follows: displacement of tritiated 25-hydroxycholesterol from RORa – biochemical, [3H]25-hydroxycholesterol, radioligand competition, GST-RORa LBD, orthogonal assay for RORA inverse agonist project, late-stage follow-up (AID 504906). The settings on record: [3H]25-hydroxycholesterol displacement, radioligand binding. The method in brief:
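Material: purified GST-tagged human RORα ligand-binding domain, residues 304-556, E. coli-expressed / Reagent: 3 nM [3H]25-hydroxycholesterol / Technique: GF/B filter capture of bound radioligand / Evaluation: Ki via mixed-inhibition model regression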

Chain of Nuclear receptor ROR-alpha (Homo sapiens) (P35398 whole entry, looked up, the tested form may be a part): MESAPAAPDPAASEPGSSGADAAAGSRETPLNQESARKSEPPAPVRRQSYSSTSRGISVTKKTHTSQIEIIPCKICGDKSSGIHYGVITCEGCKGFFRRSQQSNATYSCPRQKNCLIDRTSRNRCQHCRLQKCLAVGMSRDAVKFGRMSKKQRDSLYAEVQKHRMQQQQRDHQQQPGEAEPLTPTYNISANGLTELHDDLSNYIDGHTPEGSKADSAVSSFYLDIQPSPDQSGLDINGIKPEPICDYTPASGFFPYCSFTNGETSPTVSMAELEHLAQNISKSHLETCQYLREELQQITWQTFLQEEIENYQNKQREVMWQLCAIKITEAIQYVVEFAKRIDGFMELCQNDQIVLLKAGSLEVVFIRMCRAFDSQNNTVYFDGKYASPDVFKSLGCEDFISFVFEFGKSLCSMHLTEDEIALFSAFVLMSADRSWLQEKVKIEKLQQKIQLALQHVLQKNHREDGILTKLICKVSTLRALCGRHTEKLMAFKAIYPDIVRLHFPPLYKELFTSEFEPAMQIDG

Turning to `O=S(=O)(Nc1ccc(C(O)(C(F)(F)F)C(F)(F)F)cc1)c1cccs1`, the Ki was 220 nM.

The term Ki denotes the equilibrium dissociation constant of an inhibitor or competing ligand from its target.
